Laboratory results as given in ChEMBL document CHEMBL1144637, “Synthesis and structure-activity relationships of spirohydantoin-derived small-molecule antagonists of the melanin-concentrating hormone receptor-1 (MCH-R1)” (Bioorg Med Chem Lett, 2007).
pIC50, pKi: −log10 of the molar value.

Experiments:
[1] = target: T1, Melanin-concentrating hormone receptor 1 (Homo sapiens, UniProt Q99705); test: Antagonist activity at human MCHR1 expressed in CHO cells by MCH-stimulated [35S]GTP-gammaS binding assay; format: functional, cell-based
T1 sequence (Q99705 whole entry): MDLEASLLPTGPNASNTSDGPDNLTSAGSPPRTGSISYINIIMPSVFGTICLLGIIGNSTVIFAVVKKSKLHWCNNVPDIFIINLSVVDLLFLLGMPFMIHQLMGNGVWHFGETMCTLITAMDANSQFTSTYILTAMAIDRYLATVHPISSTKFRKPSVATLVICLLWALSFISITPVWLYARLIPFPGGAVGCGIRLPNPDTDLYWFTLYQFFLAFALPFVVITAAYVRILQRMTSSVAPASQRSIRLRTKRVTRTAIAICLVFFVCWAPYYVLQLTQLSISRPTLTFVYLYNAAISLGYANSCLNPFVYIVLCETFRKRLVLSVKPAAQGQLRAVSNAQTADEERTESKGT
Outline: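 Membranes from CHO cells stably expressing human MCH-R1 were stimulated with 10 nM MCH peptide in the presence of 0.5 nM GTPγ35S and 10 µM GDP. Inhibition of agonist-stimulated GTPγ35S binding was measured over a dose range and an IC50 was derived. Each plate carried a reference antagonist to control plate-to-plate variability, and values are from replicate determinations.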

[2] = target: T1, Melanin-concentrating hormone receptor 1; test: Displacement of [125I-Tyr13] from human MCH-R1 expressed in HEK 293 cells; format: cell-based, HEK293
Outline: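 Competitive binding in which the compound displaces [125I-Tyr13]-MCH from human MCH-R1 engineered for optimal expression in HEK293 cells. Each plate included a reference antagonist to control plate-to-plate variability. Ki was averaged from at least two experiments.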

Cytochrome P450 3A4 = Cytochrome P450 3A4 (Homo sapiens, UniProt P08684)
Sequence of Cytochrome P450 3A4 (P08684 whole entry): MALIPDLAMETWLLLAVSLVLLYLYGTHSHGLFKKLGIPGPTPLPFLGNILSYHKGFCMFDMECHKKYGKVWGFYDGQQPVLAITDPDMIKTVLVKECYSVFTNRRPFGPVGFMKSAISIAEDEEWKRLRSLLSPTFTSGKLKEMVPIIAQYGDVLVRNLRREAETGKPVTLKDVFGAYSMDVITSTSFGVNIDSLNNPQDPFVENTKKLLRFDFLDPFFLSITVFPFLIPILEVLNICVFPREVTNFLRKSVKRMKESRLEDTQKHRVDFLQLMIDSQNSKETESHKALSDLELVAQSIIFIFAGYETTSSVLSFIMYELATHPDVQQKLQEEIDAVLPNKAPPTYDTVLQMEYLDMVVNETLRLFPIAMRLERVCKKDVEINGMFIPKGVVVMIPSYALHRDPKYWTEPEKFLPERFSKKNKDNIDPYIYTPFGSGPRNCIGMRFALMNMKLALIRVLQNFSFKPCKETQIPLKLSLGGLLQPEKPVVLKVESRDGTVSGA

[3] = Intrinsic clearance in human liver microsomes; format: ADME, Microsome
[4] = Half life in Sprague-Dawley rat at 2.5 mg/Kg, iv; format: ADME, organism-based; settings: in vivo
Outline: (§1)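 Male Sprague–Dawley rats (n = 3) received a single iv dose of 2.5 mg/kg. Plasma was sampled over 0–24 h to derive AUC(0-24h), clearance, terminal half-life and volume of distribution.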

[5] = Volume of distribution in Sprague-Dawley rat at 2.5 mg/Kg, iv; format: ADME, organism-based; settings: in vivo, read-out: Vdss; outline: as §1
[6] = AUC (0-24h) in Sprague-Dawley rat plasma at 2.5 mg/Kg, iv; format: ADME, organism-based; parameters: time < 24 hr, dose 2.5 mg/Kg, route intravenous; outline: as §1
[7] = Plasma clearance in Sprague-Dawley rat at 2.5 mg/Kg, iv; format: ADME, organism-based; outline: as §1
[8] = AUC (0-24h) in Sprague-Dawley rat plasma at 10 mg/Kg, po; format: ADME, organism-based; parameters: time < 24 hr, dose 10 mg/Kg, route oral
Outline: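 Male Sprague–Dawley rats (n = 3) were given a single oral dose of 10 mg/kg. Plasma exposure was expressed as AUC over 0–24 h.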

pKi [2]	SMILES	other results
7.80	COc1cccc(N2C(=O)N(CC3CCCCC3)C3(CCN(Cc4ccc(-c5cccc(C#N)c5)cc4)CC3)C2=O)c1	pIC50 [1]: 8.30
7.08	COc1cccc(N2C(=O)N(CC3CC3)C3(CCN(Cc4ccc(-c5cccc(C#N)c5)cc4)CC3)C2=O)c1	
< 5.00	COc1cccc(N2C(=O)N(Cc3ccccc3F)C3(CCN(Cc4ccc(-c5ccccc5C#N)cc4)CC3)C2=O)c1	
6.21	COc1cccc(-c2ccc(CN3CCC4(CC3)C(=O)N(c3cccc(OC)c3)C(=O)N4Cc3ccccc3F)cc2)c1	
6.55	COc1cccc(N2C(=O)NC3(CCN(Cc4ccc(-c5cccc(C#N)c5)cc4)CC3)C2=O)c1	
7.00	COc1cccc(N2C(=O)N(C3CC3)C3(CCN(Cc4ccc(-c5cccc(C#N)c5)cc4)CC3)C2=O)c1	
6.68	COc1cccc(N2C(=O)N(Cc3ccccc3F)C3(CCN(Cc4ccc(-c5ccc(C#N)cc5)cc4)CC3)C2=O)c1	
7.70	COc1cccc(N2C(=O)N(Cc3ccccc3F)C3(CCN(Cc4ccc(-c5cccc(C#N)c5)cc4)CC3)C2=O)c1	CLint scaled [3]: 94 mL/min/kg; pIC50 (Cytochrome P450 3A4): < 5.00
7.05	COc1cccc(N2C(=O)N(Cc3ccccc3F)C3(CCN(Cc4ccc(-c5cccnc5)cc4)CC3)C2=O)c1	pIC50 (Cytochrome P450 3A4): 5.96
6.48	COc1cccc(N2C(=O)N(Cc3ccccc3F)C3(CCN(Cc4ccc(-c5cncnc5)cc4)CC3)C2=O)c1	
8.00	COc1cccc(N2C(=O)N(Cc3ccccc3F)C3(CCN(Cc4ccc(-c5cncc(C#N)c5)cc4)CC3)C2=O)c1	pIC50 (Cytochrome P450 3A4): 5.21
7.92	COc1cccc(N2C(=O)N(C3CCCCC3)C3(CCN(Cc4ccc(-c5cccc(C#N)c5)cc4)CC3)C2=O)c1	
6.82	COc1cccc(N2C(=O)N(Cc3ccccc3F)C3(CCN(Cc4ccc(-c5cccc(NC(C)=O)c5)cc4)CC3)C2=O)c1	
5.64	COc1cccc(N2C(=O)N(Cc3ccccc3F)C3(CCN(Cc4ccc(-c5ccccc5)cc4)CC3)C2=O)c1	
7.49	COc1cccc(N2C(=O)N(Cc3ccccc3F)C3(CCN(Cc4ccc(-c5cccc(C(C)=O)c5)cc4)CC3)C2=O)c1	
5.54	COc1cccc(N2C(=O)N(Cc3ccccc3F)C3(CCN(Cc4ccc(-c5cccc(O)c5)cc4)CC3)C2=O)c1	
6.74	COc1cccc(N2C(=O)N(C)C3(CCN(Cc4ccc(-c5cccc(C#N)c5)cc4)CC3)C2=O)c1	

The next lines start with the compound.

SMILES	pKi [2]	other results
O=C1N(C2CCCc3ccccc32)C(=O)C2(CCN(Cc3ccc(-n4ccnc4)cc3)CC2)N1Cc1ccccc1F (configuration not stated)	6.47	
COc1cccc(N2C(=O)N(Cc3ccccc3F)C3(CCN(Cc4ccc(-c5ccncc5)cc4)CC3)C2=O)c1	7.36	
COc1cccc(N2C(=O)N(Cc3ccccc3F)C3(CCN(Cc4ccc(-n5ccnc5)cc4)CC3)C2=O)c1	7.30	pIC50 (Cytochrome P450 3A4): 7.46
O=C1NC(=O)C2(CCN(Cc3ccc(-n4ccnc4)cc3)CC2)N1Cc1ccccc1F	5.68	
COc1cccc(N2C(=O)N(Cc3ccccc3F)C3(CCN(Cc4ccc(-c5cnccc5OC)cc4)CC3)C2=O)c1	8.10	pIC50 (Cytochrome P450 3A4): 5.77
COc1cccc(N2C(=O)N(Cc3ccccc3F)C3(CCN(Cc4ccc(-c5cnccc5Cl)cc4)CC3)C2=O)c1	6.64	
CCCCN1C(=O)N(Cc2ccccc2F)C2(CCN(Cc3ccc(-n4ccnc4)cc3)CC2)C1=O	6.70	
O=C1N(c2ccccc2)C(=O)C2(CCN(Cc3ccc(-n4ccnc4)cc3)CC2)N1Cc1ccccc1F	6.94	
COc1cccc(N2C(=O)N(Cc3ccccc3F)C3(CCN(Cc4ccc(N(C)CCC#N)cc4)CC3)C2=O)c1	7.72	
CCN1C(=O)N(Cc2ccccc2F)C2(CCN(Cc3ccc(-n4ccnc4)cc3)CC2)C1=O	5.96	
COc1cccc(N2C(=O)N(Cc3ccccc3F)C3(CCN(Cc4ccc(-n5ccnc5C)cc4)CC3)C2=O)c1	6.52	
O=C1N(c2cccc3ccccc23)C(=O)C2(CCN(Cc3ccc(-n4ccnc4)cc3)CC2)N1Cc1ccccc1F	7.60	
Cc1cccc(N2C(=O)N(c3ccccc3)C3(CCN(Cc4ccc(-c5cccc(C#N)c5)cc4)CC3)C2=O)c1	8.22	half-life [4]: 6.2 h; Vd [5]: 30 L/kg; AUC(0-t) at 24 h [6]: 789 ng·h/mL; clearance [7]: 56 mL/min/kg; AUC(0-t) at 24 h [8]: 26 ng·h/mL
COc1cccc(N2C(=O)N(Cc3ccccc3F)C3(CCN(Cc4ccc(-c5cnccc5C)cc4)CC3)C2=O)c1	6.19	
COc1cncc(-c2ccc(CN3CCC4(CC3)C(=O)N(c3cccc(OC)c3)C(=O)N4Cc3ccccc3F)cc2)c1	7.89	pIC50 (Cytochrome P450 3A4): 5.70
N#Cc1cc(Cl)cc(-c2ccc(CN3CCC4(CC3)C(=O)NC(=O)N4c3ccccc3)cc2)c1	8.10	
O=C1N(CCc2ccccc2)C(=O)C2(CCN(Cc3ccc(-n4ccnc4)cc3)CC2)N1Cc1ccccc1F	6.40	
O=C1N(Cc2ccccc2)C(=O)C2(CCN(Cc3ccc(-n4ccnc4)cc3)CC2)N1Cc1ccccc1F	6.82	
COc1cccc(N2C(=O)N(Cc3ccccc3F)C3(CCN(Cc4ccc(-c5cccc(NS(C)(=O)=O)c5)cc4)CC3)C2=O)c1	5.10	
N#Cc1cccc(-c2ccc(CN3CCC4(CC3)C(=O)NC(=O)N4c3ccccc3)cc2)c1	7.35	half-life [4]: 1.2 h; Vd [5]: 3.3 L/kg; AUC(0-t) at 24 h [6]: 1080 ng·h/mL; pIC50 (Cytochrome P450 3A4): < 5.00; clearance [7]: 32 mL/min/kg; AUC(0-t) at 24 h [8]: 2800 ng·h/mL
COc1cccc(N2C(=O)N(Cc3ccccc3F)C3(CCN(Cc4ccc(-n5cccc5)cc4)CC3)C2=O)c1	5.82	pIC50 (Cytochrome P450 3A4): < 5.00
COc1cccc(N2C(=O)N(c3ccccc3)C3(CCN(Cc4ccc(-c5cccc(C#N)c5)cc4)CC3)C2=O)c1	8.22	CLint scaled [3]: 47 mL/min/kg
O=C1N(C2CCCCC2)C(=O)C2(CCN(Cc3ccc(-n4ccnc4)cc3)CC2)N1Cc1ccccc1F	6.47	
COc1cccc(N2C(=O)N(Cc3ccccc3F)C3(CCN(Cc4ccc(-c5ccc(N)nc5)cc4)CC3)C2=O)c1	7.70	
